Measured values from different studies.
Each line is one published result; the experiments were not run side by side. Values after ≈ are worked out from the molar mass of the structure shown.

c1ccc(-c2nc3n(c2-c2cccnc2)CCC3)nc1  IC50 (Leishmania infantum; parasite growth; intracellular, amastigote): > 64 µM
O=C(N[C@@H](Cc1ccccc1)C(=O)c1cc(-c2ccccc2)no1)[C@H](Cc1ccccc1)NC(=O)N1CCOCC1 (mixture of isomers)  IC50 (Leishmania infantum; parasite growth; intracellular, amastigote): > 64 µM
Fc1ccc(Nc2c(-c3ccccn3)nc3ccccn23)nc1  EC50 (Leishmania infantum; parasite growth; 5 days, intracellular, amastigote): > 63.1 µM
C[Si](C)(C)c1cc(C(=O)[C@H](Cc2ccccc2)NC(=O)[C@H](Cc2ccccc2)NC(=O)N2CCOCC2)no1 (single isomer, unassigned)  IC50 (Leishmania infantum; parasite growth; intracellular, amastigote): > 64 µM
CC(C(=O)O)N1C2=NC(c3ccc(Cl)cc3)C3=C(OC(C)(C)OC3=O)N2NC1(C)c1ccccc1O (centres unmarked)  inhibition zone (Streptococcus pyogenes; microbial growth; ATCC19615; 10 µg/mL, 24 h): 8 mm
O=C(N[C@@H](Cc1ccccc1)C(=O)c1cn(COCc2ccccc2)nn1)[C@H](Cc1ccccc1)NC(=O)N1CCOCC1  IC50 (Leishmania infantum; parasite growth; intracellular, amastigote): > 64 µM
O=C(O)CN1C(=O)/C(=C/c2c3ccccc3c(-c3ccc(N(c4ccccc4)c4ccccc4)cc3)c3ccccc23)SC1=S  MBC (Streptococcus pyogenes; microbial killing, broth dilution; ATCC19615): > 1000 µg/mL
C/C(O)=C1\C(=O)C(CC(C)C)N(C(=O)C=Cc2ccccc2)C1=O (centres unmarked)  MIC (Stenotrophomonas maltophilia; microbial growth; ATCC13637): > 200 µg/mL
O=C(O)CN1C(=O)/C(=C/c2ccc(-c3ccc(N(c4ccccc4)c4ccccc4)cc3)c3ccccc23)NC1=S  MIC (Streptococcus pyogenes; microbial growth, broth dilution; ATCC19615): > 1000 µg/mL
CCOC(=O)C1=C(C)N2NC(c3ccccc3O)N(C(Cc3c[nH]c4ccccc34)C(=O)O)C2=NC1c1ccc(Cl)cc1 (centres unmarked)  inhibition zone (Streptococcus pyogenes; microbial growth; ATCC19615; 15 µg/mL, 24 h): 32 mm
O=C(N[C@@H](Cc1ccccc1)C(=O)c1noc(-c2ccccc2)n1)[C@H](Cc1ccccc1)NC(=O)N1CCOCC1  IC50 (Leishmania infantum; parasite growth; intracellular, amastigote): > 64 µM
O=C(O)CN1C(=O)/C(=C/c2ccc(-c3ccc(N(c4ccccc4)c4ccccc4)cc3)cc2)SC1=S  MBC (Streptococcus pyogenes; microbial killing, broth dilution; ATCC19615): 500 µg/mL (≈ 957 µM)
CC(=O)C1=C(C)N2NC(c3ccccc3O)N(C(C)C(=O)O)C2=NC1c1ccc(Cl)cc1 (centres unmarked)  inhibition zone (Streptococcus pyogenes; microbial growth; ATCC19615; 15 µg/mL, 24 h): 17 mm
O=C1C(=Cc2cc(O)cc(O)c2)Oc2ccccc21  inhibition (Streptococcus mutans; microbial growth; UA159; 50 µM): 30%
O=C1NC(=S)N/C1=C\c1ccc(-c2ccc(N(c3ccccc3)c3ccccc3)cc2)cc1  MIC (Streptococcus mutans; microbial growth, broth dilution; ATCC25175): > 1000 µg/mL
CN(c1ccc(F)cc1)c1c(-c2ccc(F)cn2)nc2ccccn12  EC50 (Leishmania infantum; parasite growth; intracellular, amastigote): 1.26 µM
CCCCCCC/C=C/C(=O)N1C(=O)/C(=C(\O)c2ccc(F)cc2)C(=O)C1CC(C)C (centres unmarked)  MIC (Stenotrophomonas maltophilia; microbial growth; ATCC13637): 50 µg/mL (≈ 116 µM)
CC(=O)C1=C(C)N2NC(c3ccccc3O)N(C(Cc3c[nH]c4ccccc34)C(=O)O)C2=NC1c1ccc(Cl)cc1 (centres unmarked)  inhibition zone (Streptococcus pyogenes; microbial growth; ATCC19615; 15 µg/mL, 24 h): 30 mm
CN[C@H](CC(C)C)C(=O)N[C@H]1C(=O)N[C@@H](CC(N)=O)C(=O)N[C@H]2C(=O)N[C@H]3C(=O)N[C@H](C(=O)N[C@H](C(=O)O)c4cc(O)cc(O)c4-c4cc3ccc4O)[C@H](O)c3ccc(c(Cl)c3)Oc3cc2cc(c3O[C@@H]2O[C@H](CO)[C@@H](O)[C@H](O)[C@H]2O[C@H]2C[C@](C)(N)[C@H](O)[C@H](C)O2)Oc2ccc(cc2Cl)[C@H]1O  MBC (Streptococcus pyogenes; microbial killing): > 32 µg/mL
N#Cc1c(-c2ccc(Cl)cc2)nc2n(c1=O)NC(c1ccccc1O)N2C(Cc1c[nH]c2ccccc12)C(=O)O (centres unmarked)  inhibition zone (Streptococcus pyogenes; microbial growth; ATCC19615; 15 µg/mL, 24 h): 34 mm
COc1ccc2nc(-c3ccccn3)c(Nc3ccc(F)cc3)n2c1  IC50 (Leishmania infantum; parasite growth; intracellular, amastigote): 2.16 µM
O=C1NC(=S)N/C1=C\c1ccc(-c2ccc(N(c3ccccc3)c3ccccc3)cc2)c2ccccc12  MIC (Streptococcus pyogenes; microbial growth, broth dilution; ATCC19615): > 1000 µg/mL
CC(=O)C1=C(C)N2NC(C)(c3ccccc3O)N(C(Cc3c[nH]c4ccccc34)C(=O)O)C2=NC1c1ccc(Cl)cc1 (centres unmarked)  inhibition zone (Streptococcus pyogenes; microbial growth; ATCC19615; 15 µg/mL, 24 h): 32 mm
Cc1ccccc1-c1c(-c2ccccn2)nc2n1CCC2  EC50 (Leishmania infantum; parasite growth; 5 days, intracellular, amastigote): 1 µM
O=C1NC(=S)S/C1=C\c1c2ccccc2c(-c2ccc(N(c3ccccc3)c3ccccc3)cc2)c2ccccc12  MBC (Streptococcus pyogenes; microbial killing, broth dilution; ATCC19615): > 1000 µg/mL
O=C(Nc1ccccc1-c1ccc(F)c(F)c1)c1nccnc1C(F)(F)F  EC50 (Diaporthe citri; microbial growth): > 100 µg/mL
COc1ccc(-c2c(-c3ccccn3)nc3n2CCC3)cc1OC  EC50 (Leishmania infantum; parasite growth; 5 days, intracellular, amastigote): 2 µM
CCOC(=O)C1=C(C)N2NC(C)(c3ccccc3O)N(C(C)C(=O)O)C2=NC1c1ccc(Cl)cc1 (centres unmarked)  inhibition zone (Streptococcus pyogenes; microbial growth; ATCC19615; 10 µg/mL, 24 h): 14 mm
CCCCC(=O)N1C(=O)/C(=C(/C)O)C(=O)C1CC(C)C (centres unmarked)  MIC (Stenotrophomonas maltophilia; microbial growth; ATCC13637): > 200 µg/mL
O=C(N[C@@H](Cc1ccccc1)C(=O)c1c[nH]nn1)[C@H](Cc1ccccc1)NC(=O)N1CCOCC1  IC50 (Leishmania infantum; parasite growth; intracellular, amastigote): > 64 µM
Fc1ccc(NCc2c(-c3ccccn3)nc3ccccn23)cc1  IC50 (Leishmania infantum; parasite growth; intracellular, amastigote): > 64 µM
O=C1NC(=S)S/C1=C\c1ccc(-c2ccc(N(c3ccccc3)c3ccccc3)cc2)cc1  MBC (Streptococcus mutans; microbial killing, broth dilution; ATCC25175): > 1000 µg/mL
Cc1ccc2nc(-c3ccccc3)c(CNc3cccc(C(F)(F)F)c3)n2c1  IC50 (Leishmania infantum; parasite growth; intracellular, amastigote): 32 µM
O=C1C(=Cc2ccccc2)Oc2ccccc21  inhibition (Streptococcus mutans; microbial growth; UA159; 50 µM): 80%
CCOC(=O)C1=C(C)N2NC(C)(c3ccccc3O)N(C(Cc3c[nH]c4ccccc34)C(=O)O)C2=NC1c1ccc(Cl)cc1 (centres unmarked)  inhibition zone (Streptococcus pyogenes; microbial growth; ATCC19615; 15 µg/mL, 24 h): 31 mm
